Laboratory results reported in ChEMBL document CHEMBL4304834, “3-Amino-chromanes and Tetrahydroquinolines as Selective 5-HT2B, 5-HT7, or σ1 Receptor Ligands” (ACS Med Chem Lett, 2019).

What was measured:
Assay type in all cases: cell-based
[1] = target: T1, Alpha-1A adrenergic receptor (Homo sapiens) (UniProt P35348); assay: Displacement of [3H]-Prazosin from human recombinant adrenergic alpha1A receptor expressed in cells at 10 uM after 90 mins by microbeta scintillation counting method relative to control
T1 sequence (whole entry): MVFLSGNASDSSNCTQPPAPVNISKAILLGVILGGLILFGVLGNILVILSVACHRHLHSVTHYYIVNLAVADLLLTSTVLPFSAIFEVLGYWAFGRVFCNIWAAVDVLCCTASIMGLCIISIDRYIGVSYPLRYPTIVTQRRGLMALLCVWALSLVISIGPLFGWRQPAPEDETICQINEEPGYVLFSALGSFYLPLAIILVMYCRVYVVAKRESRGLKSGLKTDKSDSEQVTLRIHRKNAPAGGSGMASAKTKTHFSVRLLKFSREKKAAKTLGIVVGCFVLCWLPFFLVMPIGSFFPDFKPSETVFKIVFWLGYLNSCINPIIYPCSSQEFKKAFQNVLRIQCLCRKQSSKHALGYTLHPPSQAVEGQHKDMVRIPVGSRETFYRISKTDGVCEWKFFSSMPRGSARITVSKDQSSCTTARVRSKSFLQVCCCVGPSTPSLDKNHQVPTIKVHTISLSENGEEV

[2] = target: 5-hydroxytryptamine receptor 2B (Homo sapiens, UniProt P41595); assay: Displacement of [3H]-LSD from human recombinant 5-HT2B receptor stably expressed in HEK cells after 90 mins by microbeta scintillation counting method; conditions: read-out: pKi (converted)
5-hydroxytryptamine receptor 2B, sequence (P41595 whole entry): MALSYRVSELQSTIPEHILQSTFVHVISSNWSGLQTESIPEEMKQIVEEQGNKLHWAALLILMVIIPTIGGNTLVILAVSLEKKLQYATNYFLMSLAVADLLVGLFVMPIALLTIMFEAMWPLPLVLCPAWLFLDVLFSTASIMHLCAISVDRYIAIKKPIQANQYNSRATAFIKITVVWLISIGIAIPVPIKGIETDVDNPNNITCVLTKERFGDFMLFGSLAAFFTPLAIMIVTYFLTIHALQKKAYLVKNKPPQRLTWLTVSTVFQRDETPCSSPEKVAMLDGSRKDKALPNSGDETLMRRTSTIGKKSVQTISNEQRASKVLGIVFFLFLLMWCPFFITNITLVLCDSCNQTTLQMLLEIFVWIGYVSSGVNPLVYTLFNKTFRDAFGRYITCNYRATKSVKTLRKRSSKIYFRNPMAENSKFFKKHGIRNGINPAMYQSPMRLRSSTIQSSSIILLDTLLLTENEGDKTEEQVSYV
In short: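 Run by NIMH Psychoactive Drug Screening Program. Otherwise, competition binding curves are generated and pKi is taken from a sigmoidal curve fit. Data are either triplicate measurements within one experiment, with the error from the fit, or the mean of repeated experiments, each run in triplicate.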

[3] = target: T2, Muscarinic acetylcholine receptor M2 (Homo sapiens) (UniProt P08172); assay: Displacement of [3H]-QNB/[3H]-NMS from human recombinant Muscarinic acetylcholine M2 receptor expressed in stable CHO cells at 10 uM after 90 mins by microbeta scintillation counting method relative to control
T2 sequence (whole entry): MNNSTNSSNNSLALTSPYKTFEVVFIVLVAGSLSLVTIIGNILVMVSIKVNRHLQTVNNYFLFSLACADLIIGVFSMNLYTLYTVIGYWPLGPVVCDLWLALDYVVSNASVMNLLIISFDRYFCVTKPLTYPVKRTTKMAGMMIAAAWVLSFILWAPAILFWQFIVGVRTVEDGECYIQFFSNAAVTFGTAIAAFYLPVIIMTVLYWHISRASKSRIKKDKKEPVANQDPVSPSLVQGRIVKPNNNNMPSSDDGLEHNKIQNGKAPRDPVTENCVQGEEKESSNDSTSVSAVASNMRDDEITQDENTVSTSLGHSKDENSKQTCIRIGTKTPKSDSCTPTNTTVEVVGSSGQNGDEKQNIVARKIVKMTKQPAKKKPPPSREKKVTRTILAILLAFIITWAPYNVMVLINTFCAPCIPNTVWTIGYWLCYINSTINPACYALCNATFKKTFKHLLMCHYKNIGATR

Mu-type opioid receptor = Mu-type opioid receptor (Homo sapiens, UniProt P35372); assay: Displacement of [3H]-DAMGO from human recombinant MOR receptor expressed in stable HEK cells after 90 mins by microbeta scintillation counting method
Mu-type opioid receptor, sequence (P35372 whole entry): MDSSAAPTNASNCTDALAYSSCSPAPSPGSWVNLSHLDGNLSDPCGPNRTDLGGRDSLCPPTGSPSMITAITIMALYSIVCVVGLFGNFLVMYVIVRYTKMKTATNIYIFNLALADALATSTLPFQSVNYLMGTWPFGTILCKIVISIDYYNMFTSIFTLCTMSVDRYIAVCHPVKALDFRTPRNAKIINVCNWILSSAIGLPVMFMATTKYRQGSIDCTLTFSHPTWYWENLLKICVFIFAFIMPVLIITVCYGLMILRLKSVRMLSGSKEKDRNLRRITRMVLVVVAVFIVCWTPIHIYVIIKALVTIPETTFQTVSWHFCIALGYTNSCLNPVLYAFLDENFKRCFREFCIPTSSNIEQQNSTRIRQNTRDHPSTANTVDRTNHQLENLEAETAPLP
In short: (§1)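 Radioligand binding run by the NIMH Psychoactive Drug Screening Program. […] Otherwise Ki comes from sigmoidal curve fits of triplicate measurements in a single experiment, or is averaged over repeated experiments each run in triplicate.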

[4] = target: Delta-type opioid receptor (Homo sapiens, UniProt P41143); assay: Displacement of [3H]-DADLE from human recombinant DOR receptor expressed in stable HEK cells after 90 mins by microbeta scintillation counting method; in short: as §1
Delta-type opioid receptor, sequence (P41143 whole entry): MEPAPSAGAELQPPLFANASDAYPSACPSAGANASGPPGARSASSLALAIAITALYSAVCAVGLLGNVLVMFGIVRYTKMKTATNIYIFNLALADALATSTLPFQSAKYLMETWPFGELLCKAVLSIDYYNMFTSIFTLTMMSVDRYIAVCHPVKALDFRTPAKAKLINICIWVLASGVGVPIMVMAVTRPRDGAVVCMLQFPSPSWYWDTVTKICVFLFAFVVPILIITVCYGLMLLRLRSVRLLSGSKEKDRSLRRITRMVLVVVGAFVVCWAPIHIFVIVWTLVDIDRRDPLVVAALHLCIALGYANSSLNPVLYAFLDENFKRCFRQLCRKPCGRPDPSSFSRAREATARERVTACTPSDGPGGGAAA

[5] = target: Beta-1 adrenergic receptor (Homo sapiens, UniProt P08588); assay: Displacement of [125I]-pindolol from human recombinant adrenergic Beta1 receptor expressed in Flp-In CHO cells after 90 mins by microbeta scintillation counting method; in short: as §1
Beta-1 adrenergic receptor, sequence (P08588 whole entry): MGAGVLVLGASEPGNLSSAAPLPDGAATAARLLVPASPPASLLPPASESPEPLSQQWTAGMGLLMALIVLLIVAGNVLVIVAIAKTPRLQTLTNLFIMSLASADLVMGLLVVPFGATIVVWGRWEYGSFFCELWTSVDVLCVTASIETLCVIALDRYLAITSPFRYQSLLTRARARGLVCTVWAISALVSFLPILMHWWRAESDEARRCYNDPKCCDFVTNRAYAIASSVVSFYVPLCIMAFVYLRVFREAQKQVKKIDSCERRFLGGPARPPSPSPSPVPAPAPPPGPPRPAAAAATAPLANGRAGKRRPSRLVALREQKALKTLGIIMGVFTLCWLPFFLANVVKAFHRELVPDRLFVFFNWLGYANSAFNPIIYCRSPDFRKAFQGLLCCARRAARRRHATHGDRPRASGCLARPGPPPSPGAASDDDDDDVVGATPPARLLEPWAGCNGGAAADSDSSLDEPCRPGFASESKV

Histamine H2 receptor = Histamine H2 receptor (Homo sapiens, UniProt P25021); assay: Displacement of [125I]-Iodoaminopotentidine from human recombinant histamine H2 receptor expressed in stable HEK cells at 10 uM after 90 mins by microbeta scintillation counting method relative to control; in short: as §1
Histamine H2 receptor, sequence (P25021 whole entry): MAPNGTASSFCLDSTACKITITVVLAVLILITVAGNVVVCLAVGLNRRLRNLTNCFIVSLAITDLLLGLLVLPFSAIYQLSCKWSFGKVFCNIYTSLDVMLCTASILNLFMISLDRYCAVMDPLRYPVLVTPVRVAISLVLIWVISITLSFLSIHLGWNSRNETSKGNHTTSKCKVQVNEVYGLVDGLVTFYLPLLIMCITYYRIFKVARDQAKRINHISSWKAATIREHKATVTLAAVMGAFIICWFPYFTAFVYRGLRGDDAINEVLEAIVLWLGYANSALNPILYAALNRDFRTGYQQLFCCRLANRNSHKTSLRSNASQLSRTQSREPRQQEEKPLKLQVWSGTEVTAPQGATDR

[6] = target: T3, D(4) dopamine receptor (Homo sapiens) (UniProt P21917); assay: Displacement of [3H]-methylspiperone from human recombinant dopamine D4 receptor expressed in Stable HEK cells at 10 uM after 90 mins by microbeta scintillation counting method relative to control
T3 sequence (whole entry): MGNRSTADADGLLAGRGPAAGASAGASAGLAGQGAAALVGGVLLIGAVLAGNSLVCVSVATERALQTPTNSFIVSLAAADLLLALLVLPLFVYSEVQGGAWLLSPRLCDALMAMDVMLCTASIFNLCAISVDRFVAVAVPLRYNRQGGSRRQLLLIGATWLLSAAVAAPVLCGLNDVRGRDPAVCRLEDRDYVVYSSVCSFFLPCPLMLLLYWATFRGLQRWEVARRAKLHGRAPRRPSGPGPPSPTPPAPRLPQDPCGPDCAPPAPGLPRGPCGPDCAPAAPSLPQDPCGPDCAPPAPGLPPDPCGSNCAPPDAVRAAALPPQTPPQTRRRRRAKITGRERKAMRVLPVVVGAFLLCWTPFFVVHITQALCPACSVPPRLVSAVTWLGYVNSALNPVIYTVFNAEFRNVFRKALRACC

[7] = target: 5-hydroxytryptamine receptor 1B (Homo sapiens, UniProt P28222); assay: Displacement of [3H]5-CT from human recombinant 5-HT1B receptor expressed in stable HEK cells after 90 mins by microbeta scintillation counting method
5-hydroxytryptamine receptor 1B, sequence (P28222 whole entry): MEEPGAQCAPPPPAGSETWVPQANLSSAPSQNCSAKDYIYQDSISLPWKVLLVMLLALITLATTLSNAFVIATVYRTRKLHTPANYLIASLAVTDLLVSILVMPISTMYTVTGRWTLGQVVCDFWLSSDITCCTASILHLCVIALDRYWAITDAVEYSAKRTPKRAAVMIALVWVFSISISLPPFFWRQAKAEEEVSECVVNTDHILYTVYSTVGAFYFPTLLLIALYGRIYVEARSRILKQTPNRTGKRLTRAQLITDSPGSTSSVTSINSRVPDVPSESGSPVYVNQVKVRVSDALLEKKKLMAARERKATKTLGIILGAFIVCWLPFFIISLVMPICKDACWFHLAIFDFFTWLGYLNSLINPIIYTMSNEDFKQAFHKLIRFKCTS
In short: (§2)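 Radioligand binding was run by the NIMH Psychoactive Drug Screening Program. Compounds were first screened at 10 μM. Those giving ≥50% binding were taken to full competition curves. Ki is reported as pKi from a sigmoidal curve fit of triplicate measurements in a single experiment; the error is the curve-fit error.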

[8] = target: T4, Alpha-2A adrenergic receptor (Homo sapiens, UniProt P08913); assay: Displacement of [3H]-Rauwolscine from human recombinant adrenergic Alpha2A receptor expressed in stable MDCK cells after 90 mins by microbeta scintillation counting method; in short: as §2
T4 sequence (P08913 whole entry): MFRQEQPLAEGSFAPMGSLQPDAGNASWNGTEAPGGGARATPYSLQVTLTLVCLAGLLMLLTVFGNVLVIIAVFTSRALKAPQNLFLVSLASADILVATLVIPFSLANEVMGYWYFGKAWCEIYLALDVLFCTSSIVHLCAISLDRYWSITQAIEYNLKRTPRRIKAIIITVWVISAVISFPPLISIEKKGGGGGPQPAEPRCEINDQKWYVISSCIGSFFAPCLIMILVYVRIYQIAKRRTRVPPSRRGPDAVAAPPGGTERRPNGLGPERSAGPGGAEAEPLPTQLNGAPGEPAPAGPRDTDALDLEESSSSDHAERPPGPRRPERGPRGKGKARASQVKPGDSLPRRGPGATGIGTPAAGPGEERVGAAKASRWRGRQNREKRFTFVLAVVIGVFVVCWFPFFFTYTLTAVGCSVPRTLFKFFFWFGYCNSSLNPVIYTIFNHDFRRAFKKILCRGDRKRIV

Structure (SMILES)	inhibition [1]	Ki [2]	inhibition [3]	Ki (Mu-type opioid receptor)	Ki [4]	Ki [5]	inhibition (Histamine H2 receptor)	inhibition [6]	Ki [7]	Ki [8]
COc1cc(OC)c2c(c1)OC[C@@]1(C)NCC[C@@H]21 (racemic)	< 50%	0.251 µM	< 50%	> 10 µM	> 10 µM	1 µM	< 50%	< 50%	> 10 µM	
C[C@@]12CN(c3ccccc3)c3ccccc3[C@@H]1CCN2 (racemic)				> 10 µM	> 10 µM	3.16 µM			> 10 µM	
CC[C@H]1c2cc(OC)ccc2CC[C@@]1(C)N (racemic)	< 50%	0.145 µM	< 50%	2 µM	> 10 µM	> 10 µM	< 50%	< 50%	> 10 µM	6.31 µM
CC[C@H]1c2cc(C)ccc2OC[C@@]1(C)N (racemic)	< 50%	0.178 µM	< 50%	> 10 µM	> 10 µM	> 10 µM	< 50%	< 50%	> 10 µM	> 10 µM
CC[C@H]1c2ccccc2N(c2ccccc2)C[C@@]1(C)N (racemic)		0.794 µM		> 10 µM	> 10 µM	> 10 µM			> 10 µM	0.398 µM
